From ChEMBL document CHEMBL1137646, “Intracellular metabolism and persistence of the anti-human immunodeficiency virus activity of 2',3'-didehydro-3'-deoxy-4'-ethynylthymidine, a novel thymidine analog” (Antimicrob Agents Chemother, 2007)
Calls of active or inactive are those of the source. No cut-off for these calls is given here.

Tests used:
CCRF-CEM [1] = assay: Stability in human CEM cells assessed as intracellular radioactive triphosphate metabolite accumulation at 2 uM incubated for 24 hrs measured after 24 hrs of compound removal assessed per 10^6 cells; assay type: ADME, cell-based
Method in brief: (§1)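 CEM cells were loaded with 2 µM [3H]analog (75 mCi/mmol) for 24 h, washed, and resuspended in drug-free medium. Intracellular metabolites were then measured by SAX-HPLC with radiometric detection at 0, 2, 4, 8, 12 and 24 h after removal. Values are pmol/10^6 cells, mean ± SD of three experiments.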

CCRF-CEM [2] = assay: Drug metabolism in human CEM cells assessed as radioactive 2', 3'-didehydro-3'-deoxy-4'-ethynylthymidine monophosphate accumulation after 12 hrs assessed per 10^6 cells; assay type: ADME, cell-based
Method in brief: (§2)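 CEM cells (2 x 10^7/ml) in RPMI 1640 with 10% dialyzed FBS were incubated at 37°C with 2 µM [3H]analog (75 mCi/mmol) and harvested at 2, 4, 8, 12, 16 and 24 h. Cells were washed in ice-cold PBS with 20 µM dipyridamole and extracted with 15% TCA. Neutralized extracts were separated on a Partisil SAX column with an H2O to 300 mM potassium phosphate gradient and radiometric detection, reported as pmol/10^6 cells, mean ± SD of three experiments.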

[3] = tested on: Human immunodeficiency virus 1; assay: Antiviral activity against 0.1 MOI HIV1 3B in 24 hrs pretreated human TZM-b1 cells infected 0 hr post drug removal assessed as inhibition of viral replication at 3 uM measured 24 hrs postinfection by luciferase assay; assay type: functional; details: Human immunodeficiency virus 1, 3B
Method in brief: (§3)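 TZM-bl cells were plated in phenol red-free RPMI 1640, allowed to adhere 15–18 h at 37°C, then exposed to a range of drug concentrations for 24 h. Medium was changed to remove extracellular drug, and cells were infected with HIV-1 IIIB (MOI 0.1) at 0, 24 or 48 h after removal. Luciferase was read 24 h post-infection with uninfected-cell background subtracted, in quintuple wells, and expressed relative to no-drug wells.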

CCRF-CEM [4] = assay: Drug metabolism in human CEM cells assessed as radioactive stavudine diphosphate accumulation at 2 uM assessed per 10^6 cells; assay type: ADME, cell-based; details: TDE = time-dependent effect; method in brief: as §2
RKO [5] = assay: Drug metabolism in doxycyclin-induced Tet-On gene expressing human RKO cells producing 3-phosphoglycerate kinase assessed as radioactive 2', 3'-didehydro-3'-deoxy-4'-ethynylthymidine triphosphate accumulation after 16 hrs assessed per 10^6 cells by HPLC analysis; assay type: ADME, cell-based
Method in brief: (§4)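 Tet-On PGK RKO cells (5 x 10^5 per dish) were induced with doxycycline at 0, 50 or 100 ng/ml for 48 or 72 h, then given 2 µM [5'-3H]4'-Ed4T (478 mCi/mmol) for 16 h. Cells were washed in cold PBS with 20 µM dipyridamole and extracted with 15% TCA. Neutralized extracts went through SAX-HPLC with radiometric detection, expressed as pmol/10^6 cells, mean of three experiments.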

CCRF-CEM [6] = assay: Drug metabolism in human CEM cells assessed as radioactive 2', 3'-didehydro-3'-deoxy-4'-ethynylthymidine diphosphate accumulation after 12 hrs assessed per 10^6 cells; assay type: ADME, cell-based
Method in brief: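 For the dose series, CEM cells took up [3H]4'-Ed4T at 0.2/0.25, 0.5, 1 and 2 µM (150 mCi/mmol) for 12 h. TCA extracts were neutralized and the mono-, di- and triphosphates resolved by SAX-HPLC with radioactivity detection. Values are pmol/10^6 cells, mean ± SD, three independent experiments.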

[7] = tested on: Human immunodeficiency virus 1; assay: Antiviral activity against 0.1 MOI HIV1 3B in 24 hrs pretreated human TZM-b1 cells infected 0 hr post drug removal assessed as inhibition of viral replication at 2 uM measured 24 hrs postinfection by luciferase assay; assay type: functional; details: Human immunodeficiency virus 1, 3B; method in brief: as §3
RKO [8] = assay: Drug metabolism in doxycyclin-induced Tet-On gene expressing human RKO cells producing 3-phosphoglycerate kinase assessed as increase in radioactive 2', 3'-didehydro-3'-deoxy-4'-ethynylthymidine triphosphate accumulation at 2 uM after 16 hrs assessed per 10^6 cells by HPLC analysis relative to control; assay type: ADME, cell-based; method in brief: as §4
CCRF-CEM [9] = assay: Drug metabolism in human CEM cells assessed as radioactive zidovudine monophosphate accumulation at 2 uM assessed per 10^6 cells; assay type: ADME, cell-based; details: TDE = time-dependent effect; method in brief: as §2
CCRF-CEM [10] = assay: Drug metabolism in human CEM cells assessed as radioactive 2', 3'-didehydro-3'-deoxy-4'-ethynylthymidine triphosphate accumulation after 12 hrs assessed per 10^6 cells; assay type: ADME, cell-based; method in brief: as §2
[11] = tested on: Human immunodeficiency virus 1; assay: Antiviral activity against 0.1 MOI HIV1 3B in 24 hrs pretreated human TZM-b1 cells infected 0 hr post drug removal assessed as inhibition of viral replication at 1 uM measured 24 hrs postinfection by luciferase assay; assay type: functional; details: Human immunodeficiency virus 1, 3B; method in brief: as §3
[12] = tested on: Human immunodeficiency virus 1; assay: Antiviral activity against 0.1 MOI HIV1 3B in 24 hrs pretreated human TZM-b1 cells infected 0 hr post drug removal assessed as inhibition of viral replication at 6 uM measured 24 hrs postinfection by luciferase assay; assay type: functional; details: Human immunodeficiency virus 1, 3B; method in brief: as §3
CCRF-CEM [13] = assay: Drug metabolism in human CEM cells assessed as radioactive stavudine monophosphate accumulation at 2 uM assessed per 10^6 cells; assay type: ADME, cell-based; details: TDE = time-dependent effect; method in brief: as §2
CCRF-CEM [14] = assay: Drug metabolism in human CEM cells assessed as radioactive 2', 3'-didehydro-3'-deoxy-4'-ethynylthymidine triphosphate accumulation at 2 uM assessed per 10^6 cells; assay type: ADME, cell-based; details: TDE = time-dependent effect; method in brief: as §2
CCRF-CEM [15] = assay: Drug metabolism in human CEM cells assessed as radioactive 2', 3'-didehydro-3'-deoxy-4'-ethynylthymidine diphosphate accumulation at 2 uM assessed per 10^6 cells; assay type: ADME, cell-based; details: TDE = time-dependent effect; method in brief: as §2
RKO [16] = assay: Drug metabolism in doxycyclin-induced Tet-On gene expressing human RKO cells producing thymidylate kinase assessed as increase in radioactive 2', 3'-didehydro-3'-deoxy-4'-ethynylthymidine diphosphate accumulation at 2 uM after 16 hrs assessed per 10^6 cells by HPLC analysis relative to control; assay type: ADME, cell-based
Method in brief: (§5)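 TMPK Tet-On RKO cells were seeded at 5 x 10^5 per dish with doxycycline at 0, 50 or 3,000 ng/ml for 48 or 72 h, then pulsed for 16 h with 2 µM [5'-3H]4'-Ed4T (478 mCi/mmol). After a cold PBS wash containing 20 µM dipyridamole, cells were extracted with 15% TCA and neutralized with trioctylamine/trichlorotrifluoroethane. Metabolites were quantified by radio-HPLC as pmol/10^6 cells, n=3.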

[17] = tested on: Human immunodeficiency virus 1; assay: Antiviral activity against 0.1 MOI HIV1 3B infected in human TZM-b1 cells assessed as inhibition of viral replication at 6 uM after 24 hrs by luciferase assay; assay type: functional; details: Human immunodeficiency virus 1, 3B, TZM-b1, 24 h
Method in brief: (§6)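 TZM-bl cells in phenol red-free RPMI 1640 were infected with HIV-1 IIIB (MOI 0.1) at the time of adding drug at various concentrations, and drug and virus stayed together for 24 h. Lysate luciferase was measured with uninfected background subtracted, in quintuple wells. Inhibition was the mean signal relative to drug-free infected cells.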

CCRF-CEM [18] = assay: Stability in human CEM cells assessed as intracellular radioactive phosphorylated metabolite accumulation at 2 uM incubated for 24 hrs measured after 8 hrs of compound removal assessed per 10^6 cells; assay type: ADME, cell-based; method in brief: as §1
[19] = tested on: Human immunodeficiency virus 1; assay: Antiviral activity against 0.1 MOI HIV1 3B infected in human TZM-b1 cells assessed as inhibition of viral replication after 24 hrs by luciferase assay; assay type: functional, organism-based; method in brief: as §6
[20] = tested on: Human immunodeficiency virus 1; assay: Antiviral activity against 0.1 MOI HIV1 3B in 24 hrs pretreated human TZM-b1 cells infected 0 hr post drug removal assessed as inhibition of viral replication at 5 uM measured 24 hrs postinfection by luciferase assay; assay type: functional; details: Human immunodeficiency virus 1, 3B; method in brief: as §3
CCRF-CEM [21] = assay: Drug metabolism in human CEM cells assessed as radioactive 2', 3'-didehydro-3'-deoxy-4'-ethynylthymidine monophosphate accumulation at 2 uM assessed per 10^6 cells; assay type: ADME, cell-based; details: TDE = time-dependent effect; method in brief: as §2
[22] = tested on: Human immunodeficiency virus 1; assay: Antiviral activity against 0.1 MOI HIV1 3B in 24 hrs pretreated human TZM-b1 cells infected 0 hr post drug removal assessed as inhibition of viral replication at 4 uM measured 24 hrs postinfection by luciferase assay; assay type: functional; details: Human immunodeficiency virus 1, 3B; method in brief: as §3
RKO [23] = assay: Drug metabolism in doxycyclin-induced Tet-On gene expressing human RKO cells producing thymidylate kinase assessed as increase in radioactive 2', 3'-didehydro-3'-deoxy-4'-ethynylthymidine triphosphate accumulation at 2 uM after 16 hrs assessed per 10^6 cells by HPLC analysis relative to control; assay type: ADME, cell-based; method in brief: as §5
CCRF-CEM [24] = assay: Drug metabolism in human CEM cells assessed as radioactive zidovudine triphosphate accumulation at 2 uM assessed per 10^6 cells; assay type: ADME, cell-based; details: TDE = time-dependent effect; method in brief: as §2
CCRF-CEM [25] = assay: Drug metabolism in human CEM cells assessed as radioactive zidovudine diphosphate accumulation at 2 uM assessed per 10^6 cells; assay type: ADME, cell-based; details: TDE = time-dependent effect; method in brief: as §2
CCRF-CEM [26] = assay: Drug metabolism in human CEM cells assessed as radioactive stavudine triphosphate accumulation at 2 uM assessed per 10^6 cells; assay type: ADME, cell-based; details: TDE = time-dependent effect; method in brief: as §2
[27] = tested on: Human immunodeficiency virus 1; assay: Antiviral activity against 0.1 MOI HIV1 3B in 24 hrs pretreated human TZM-b1 cells infected 24 hrs post drug removal assessed as inhibition of viral replication at 1 uM measured 24 hrs postinfection by luciferase assay; assay type: functional; details: Human immunodeficiency virus 1, 3B; method in brief: as §3
[28] = tested on: Human immunodeficiency virus 1; assay: Antiviral activity against 0.1 MOI HIV1 3B infected in human TZM-b1 cells assessed as inhibition of viral replication at 2 uM after 24 hrs by luciferase assay; assay type: functional; details: Human immunodeficiency virus 1, 3B, TZM-b1, 24 h; method in brief: as §6
RKO [29] = assay: Drug metabolism in doxycyclin-induced Tet-On gene expressing human RKO cells producing thymidylate kinase assessed as radioactive 2', 3'-didehydro-3'-deoxy-4'-ethynylthymidine diphosphate accumulation after 16 hrs assessed per 10^6 cells by HPLC analysis; assay type: ADME, cell-based; method in brief: as §5
[30] = tested on: Human immunodeficiency virus 1; assay: Antiviral activity against 0.1 MOI HIV1 3B in 24 hrs pretreated human TZM-b1 cells infected 24 hrs post drug removal assessed as inhibition of viral replication at 1 to 6 uM measured 24 hrs postinfection by luciferase assay

In the case of `C#C[C@@]1(CO)C=C[C@H](n2cc(C)c(=O)[nH]c2=O)O1` [CENSAVUDINE], the Stability (CCRF-CEM [1]) is reported as 0.2 pmol, the Activity (CCRF-CEM [2]) is reported as “Dose-dependent effect” and the inhibition at 3 µM [3] is reported as 50%. The Activity (CCRF-CEM [4]) was “tde”, the Activity (RKO [5]) was “Dose-dependent effect” and the Activity (CCRF-CEM [6]) was “Dose-dependent effect”. For the same molecule, the inhibition at 2 µM [7] was 50%, the “fold change (FC)” value (RKO [8]) was 2.3 and the Activity (CCRF-CEM [9]) was “tde”. The Activity (CCRF-CEM [10]) was “Dose-dependent effect”, the inhibition at 1 µM [11] was 50% and the inhibition at 6 µM [12] was 50%. The Activity (CCRF-CEM [13]) was “tde”, the Activity (CCRF-CEM [14]) was “tde” and the Activity (CCRF-CEM [15]) was “tde”. The “fold change (FC)” value (RKO [16]) was 3, the inhibition at 6 µM [17] was 50% and the Stability (CCRF-CEM [18]) was 1.07 pmol. The inhibition [19] was “Dose-dependent effect”, the inhibition at 5 µM [20] was 50% and the Activity (CCRF-CEM [21]) was “tde”. For the same molecule, the inhibition at 4 µM [22] was 50%, the “fold change (FC)” value (RKO [23]) was 3 and the Activity (CCRF-CEM [24]) was “tde”. The Activity (CCRF-CEM [25]) was “tde”, the Activity (CCRF-CEM [26]) was “tde” and the inhibition at 1 µM [27] was > 50%. The inhibition at 2 µM [28] was 50%, the Activity (RKO [29]) was “Dose-dependent effect” and the inhibition [30] was “Active”.
